Molecules are shown by their SMILES. Active and inactive are the calls of the source. No cut-off for these calls is given here. A value given as a limit tells only on which side of the number the result lay.

Data set [1] has as its target T1, Integrin alpha-4/beta-1 (Homo sapiens, UniProt P05556+P13612). Put plainly: Inhibition of alpha4beta1 integrin expressed in human CCRF-CEM cells assessed as cell adhesion to fibronectin after 1 hr by fluorimetry analysis. In kind it is cell-based. Summed up: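 Calcein-prelabelled CCRF-CEM cells (α4β1-expressing T lymphoblast-like line) were added to plates coated with fibronectin (10 µg/mL). Incubation was 1 h at 37 °C with or without increasing compound doses (1–500 µM). Adherent cells were quantified by fluorescence, and IC50 was derived from the inhibition of adhesion.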

The target in data set [2] is T1, Integrin alpha-4/beta-1. Put plainly: Detachment of pre-adhered alpha4beta1 integrin expressed in calcein-labelled human CCRF-CEM cells from fibronectin at 1 to 500 uM after 24 to 48 hrs by MTT assay. In kind it is cell-based.
For a further data set, the system named is HUVEC. The data set can be described thus: Inhibition of fibronectin adhesion into HUVEC after 1 hr by fluorimetry analysis. The format is functional, cell-based. The settings on record: Homo sapiens.
The next data set deals with CCRF-CEM. The data set can be described thus: Cytotoxicity against human CCRF-CEM cells at 200 uM after 24 hrs by propidium iodide-based flow cytometry. In kind it is cell-based. The method in brief:
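CCRF-CEM cells were incubated for 24 h with increasing amounts of compound, up to 200 µM final, then stained with propidium iodide to detect dead cells by fluorescence.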

In data set [3] the target is T1, Integrin alpha-4/beta-1. The data set can be described thus: Binding affinity to alpha4beta1 integrin expressed human CCRF-CEM cells at 100 uM after 24 hrs by alexa-conjugated streptavidin-based microscopy. In kind it is cell-based. The method in brief: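 Fibronectin-coated plates (10 µg/mL). Adherent CCRF-CEM cells were exposed to biotin-conjugated molecules at 100 µM for 24 h and washed extensively. Alexa 568-conjugated streptavidin was then added, and extracellular fluorescence on the cell surface was imaged. Controls were not pre-treated and received only fluorescent streptavidin.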

The target in data set [4] is T1, Integrin alpha-4/beta-1. Put plainly: Induction of adhesion of alpha4beta1 integrin expressing calcein-labelled human CCRF-CEM cells to neutravidin-coated plates at 0.1 to 10 uM pre-incubated for 2 hrs measured after 1 hr by fluorimetry. In kind it is cell-based. Summed up: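 Neutravidin-coated plates were pre-treated with biotin-conjugated compound, then calcein-labelled CCRF-CEM cells were added. Adherent cells were quantified by calcein fluorescence. Untreated plates served as control.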

T1 sequence (P05556 whole entry): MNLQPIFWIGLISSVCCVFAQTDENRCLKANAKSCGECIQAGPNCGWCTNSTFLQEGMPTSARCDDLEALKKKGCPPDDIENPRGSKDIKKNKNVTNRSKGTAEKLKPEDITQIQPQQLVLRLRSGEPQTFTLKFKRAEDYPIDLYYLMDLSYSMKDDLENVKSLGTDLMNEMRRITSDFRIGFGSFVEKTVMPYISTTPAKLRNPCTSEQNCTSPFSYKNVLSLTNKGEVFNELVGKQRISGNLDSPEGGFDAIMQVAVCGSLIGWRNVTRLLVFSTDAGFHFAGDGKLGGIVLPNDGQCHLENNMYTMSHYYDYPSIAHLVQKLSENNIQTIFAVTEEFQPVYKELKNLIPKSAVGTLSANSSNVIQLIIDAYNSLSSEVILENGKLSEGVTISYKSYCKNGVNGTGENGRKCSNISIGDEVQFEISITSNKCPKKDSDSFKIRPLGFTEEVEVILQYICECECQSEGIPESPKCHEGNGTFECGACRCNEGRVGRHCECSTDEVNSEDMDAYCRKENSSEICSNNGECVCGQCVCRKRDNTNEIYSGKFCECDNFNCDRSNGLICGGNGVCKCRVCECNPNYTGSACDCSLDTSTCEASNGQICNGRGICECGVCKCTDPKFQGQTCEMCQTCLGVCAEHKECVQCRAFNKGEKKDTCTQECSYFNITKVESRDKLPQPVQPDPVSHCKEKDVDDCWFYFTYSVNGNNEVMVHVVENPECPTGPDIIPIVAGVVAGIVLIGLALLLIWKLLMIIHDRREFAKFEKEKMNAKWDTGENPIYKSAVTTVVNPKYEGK
T1 sequence (P13612 whole entry): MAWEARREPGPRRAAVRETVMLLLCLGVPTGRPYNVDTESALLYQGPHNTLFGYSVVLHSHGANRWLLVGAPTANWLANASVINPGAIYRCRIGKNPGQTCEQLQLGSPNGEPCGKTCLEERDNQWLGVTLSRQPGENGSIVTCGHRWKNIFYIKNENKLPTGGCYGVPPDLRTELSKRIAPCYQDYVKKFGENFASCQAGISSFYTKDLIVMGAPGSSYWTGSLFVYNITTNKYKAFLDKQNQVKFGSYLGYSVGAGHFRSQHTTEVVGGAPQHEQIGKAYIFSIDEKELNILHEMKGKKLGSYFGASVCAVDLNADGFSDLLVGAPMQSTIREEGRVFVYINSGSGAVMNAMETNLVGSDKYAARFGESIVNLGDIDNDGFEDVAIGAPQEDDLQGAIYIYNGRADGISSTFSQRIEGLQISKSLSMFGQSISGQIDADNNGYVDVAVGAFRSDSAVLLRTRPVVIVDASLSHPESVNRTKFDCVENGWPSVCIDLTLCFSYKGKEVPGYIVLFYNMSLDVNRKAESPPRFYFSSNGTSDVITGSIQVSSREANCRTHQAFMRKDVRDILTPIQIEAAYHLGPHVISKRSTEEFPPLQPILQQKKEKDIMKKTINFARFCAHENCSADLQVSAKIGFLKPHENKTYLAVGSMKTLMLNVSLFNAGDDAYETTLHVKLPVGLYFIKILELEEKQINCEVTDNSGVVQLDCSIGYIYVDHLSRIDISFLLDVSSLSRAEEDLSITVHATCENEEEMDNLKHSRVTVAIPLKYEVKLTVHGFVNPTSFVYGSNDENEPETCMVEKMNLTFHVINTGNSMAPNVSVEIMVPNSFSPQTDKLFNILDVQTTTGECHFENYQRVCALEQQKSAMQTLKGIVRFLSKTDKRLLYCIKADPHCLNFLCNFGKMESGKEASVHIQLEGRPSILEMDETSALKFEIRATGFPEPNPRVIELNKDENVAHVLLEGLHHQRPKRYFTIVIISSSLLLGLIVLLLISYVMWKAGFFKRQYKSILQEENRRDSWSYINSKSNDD

Regarding `Cc1cccc(C)c1NC(=O)Nc1ccc(CC(=O)NCCCCCCCCCCCCN)cc1`, the IC50 at Integrin alpha-4/beta-1 [1] turned out to be 151 µM.
On to `Cc1cccc(C)c1NC(=O)Nc1ccc(CC(=O)Nc2ccc(OCC(=O)O)c(CCC(=O)NCCOCCOCCOCCOCCOCCN)c2)cc1`, for which the outcome on Integrin alpha-4/beta-1 [2] was inactive. Also, the IC50 on Integrin alpha-4/beta-1 [1] is 170 µM.
In the case of `Cc1cccc(C)c1NC(=O)Nc1ccc(CC(=O)N[C@@H](CC(C)C)C(=O)N[C@@H](CC(=O)O)C(=O)N[C@H](C(=O)NCCCCCCCCCCCCN)C(C)C)cc1`, the inhibition entry in the data set on HUVEC was “inactive”. The IC50 on Integrin alpha-4/beta-1 [1] is 2.6 µM.
`Cc1cccc(C)c1NC(=O)Nc1ccc(CC(=O)Nc2ccc(OCC(=O)O)c(CCC(=O)NCCCCCCCCCCCCN)c2)cc1`: at Integrin alpha-4/beta-1 [2], the outcome was Active. Further, at Integrin alpha-4/beta-1 [1], the IC50 is 123 µM.
As to `Cc1cccc(C)c1NC(=O)Nc1ccc(CC(=O)NCCCCCCCCCCCCNC(=O)CCCC[C@@H]2SC[C@@H]3NC(=O)N[C@@H]32)cc1`, in the data set on CCRF-CEM, the Activity result was “Non-toxic”. In addition, the outcome on Integrin alpha-4/beta-1 [3] and at Integrin alpha-4/beta-1 [4] was inactive. The IC50 on Integrin alpha-4/beta-1 [1] was 97.7 µM.
With `Cc1cccc(C)c1NC(=O)Nc1ccc(CC(=O)Nc2ccc(OCC(=O)OC(C)(C)C)c(CCC(=O)O)c2)cc1`, at Integrin alpha-4/beta-1 [1], the IC50 came out at 68.4 µM.
For `Cc1cccc(C)c1NC(=O)Nc1ccc(CC(=O)N[C@@H](CC(C)C)C(=O)N[C@@H](CC(=O)O)C(=O)N[C@H](C(=O)NCCc2ccccc2)C(C)C)cc1`, in the data set on HUVEC, the inhibition result was “inactive”. In addition, the IC50 at Integrin alpha-4/beta-1 [1] came out at 36.3 µM.
`Cc1cccc(C)c1NC(=O)Nc1ccc(CC(=O)Nc2ccc(OCC(=O)O)c(CCC(=O)NCCCCCCCCCCCCNC(=O)CCCC[C@@H]3SC[C@@H]4NC(=O)N[C@@H]43)c2)cc1`: in the data set with CCRF-CEM, the Activity result is listed as “Non-toxic”. In addition, the outcome on Integrin alpha-4/beta-1 [3] and on Integrin alpha-4/beta-1 [4] was Active. In addition, the IC50 at Integrin alpha-4/beta-1 [1] was found to be 14.1 µM.
Regarding `Cc1cccc(C)c1NC(=O)Nc1ccc(CC(=O)O)cc1`, on Integrin alpha-4/beta-1 [1], the IC50 was > 1000 µM.

By IC50 is commonly meant the concentration at which inhibition is half-maximal.

The record behind these values is ChEMBL document CHEMBL1933001, “LDV peptidomimetics equipped with biotinylated spacer-arms: synthesis and biological evaluation on CCRF-CEM cell line” (Bioorg Med Chem Lett, 2012).
